Laboratory results reported in ChEMBL document CHEMBL5058577, “EUbOPEN Chemogenomics Library 2 (Multiplex)” (2022).

Test system: Fibroblast
Experiment: Multiplex assay against human fibroblast
Assay type: toxicity, cell-based
Method in brief: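 Live cells were stained at seeding with Hoechst33342, BioTracker Green Microtubule Cytoskeleton Dye, MitoTracker Red and Annexin V Alexa Fluor 680. Following compound addition, they were imaged on a CQ1 microscope at 37°C and 5% CO2 and gated by CellPathfinder machine learning into Hoechst high-intensity objects or normal cells, with normal cells split into healthy, pyknosed or fragmented nuclei and pyknosed cells into mitotic or apoptotic. Tubulin, mitochondrial-mass and membrane-permeability phenotypes are per cents of healthy-nucleus cells.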

[1] = 12 h, 1 µM, compound concentration 1 uM, replicate 1
[2] = 12 h, 1 µM, compound concentration 1 uM, replicate 2
[3] = 12 h, 10 µM, compound concentration 10 uM, replicate 1
[4] = 12 h, 10 µM, compound concentration 10 uM, replicate 2
[5] = 24 h, 1 µM, compound concentration 1 uM, replicate 1
[6] = 24 h, 1 µM, compound concentration 1 uM, replicate 2
[7] = 24 h, 10 µM, compound concentration 10 uM, replicate 1
[8] = 24 h, 10 µM, compound concentration 10 uM, replicate 2
[9] = 48 h, 1 µM, compound concentration 1 uM, replicate 1
[10] = 48 h, 1 µM, compound concentration 1 uM, replicate 2
[11] = 48 h, 10 µM, compound concentration 10 uM, replicate 1
[12] = 48 h, 10 µM, compound concentration 10 uM, replicate 2

O=c1ccc2ccc(OCCCCN3CCN(c4cccc5sccc45)CC3)cc2[nH]1 [BREXPIPRAZOLE]
Population Apoptotic (%) [1]: 56% | Population Fragmented Nuclei (%) [1]: 17% | Population Healthy Nuclei (%) [1]: 62% | Population Hoechst High Intensity Objects (%) [1]: 2% | Population Membrane Permeable-Phenotype (%) [1]: 0% | Population Mitochondria Different-Phenotype (%) [1]: 5% | Population Mitotic Cells (%) [1]: 44% | Population Normal (%) [1]: 97% | Population Pyknosed Nuclei (%) [1]: 20% | Population Tubulin-Different-Phenotype (%) [1]: 41% | Total Cell Count [1]: 126 | Population Apoptotic (%) [2]: 48% | Population Fragmented Nuclei (%) [2]: 33% | Population Healthy Nuclei (%) [2]: 44% | Population Hoechst High Intensity Objects (%) [2]: 5% | Population Membrane Permeable-Phenotype (%) [2]: 2% | Population Mitochondria Different-Phenotype (%) [2]: 15% | Population Mitotic Cells (%) [2]: 51% | Population Normal (%) [2]: 94% | Population Pyknosed Nuclei (%) [2]: 21% | Population Tubulin-Different-Phenotype (%) [2]: 73% | Total Cell Count [2]: 169 | Population Apoptotic (%) [3]: 68% | Population Fragmented Nuclei (%) [3]: 16% | Population Healthy Nuclei (%) [3]: 64% | Population Hoechst High Intensity Objects (%) [3]: 1% | Population Membrane Permeable-Phenotype (%) [3]: 0% | Population Mitochondria Different-Phenotype (%) [3]: 39% | Population Mitotic Cells (%) [3]: 31% | Population Normal (%) [3]: 98% | Population Pyknosed Nuclei (%) [3]: 19% | Population Tubulin-Different-Phenotype (%) [3]: 83% | Total Cell Count [3]: 203 | Population Apoptotic (%) [4]: 45% | Population Fragmented Nuclei (%) [4]: 30% | Population Healthy Nuclei (%) [4]: 49% | Population Hoechst High Intensity Objects (%) [4]: 11% | Population Membrane Permeable-Phenotype (%) [4]: 2% | Population Mitochondria Different-Phenotype (%) [4]: 25% | Population Mitotic Cells (%) [4]: 54% | Population Normal (%) [4]: 88% | Population Pyknosed Nuclei (%) [4]: 20% | Population Tubulin-Different-Phenotype (%) [4]: 81% | Total Cell Count [4]: 243 | Population Apoptotic (%) [5]: 56% | Population Fragmented Nuclei (%) [5]: 17% | Population Healthy Nuclei (%) [5]: 69% | Population Hoechst High Intensity Objects (%) [5]: 1% | Population Membrane Permeable-Phenotype (%) [5]: 0% | Population Mitochondria Different-Phenotype (%) [5]: 8% | Population Mitotic Cells (%) [5]: 43% | Population Normal (%) [5]: 98% | Population Pyknosed Nuclei (%) [5]: 13% | Population Tubulin-Different-Phenotype (%) [5]: 43% | Total Cell Count [5]: 122 | Population Apoptotic (%) [6]: 33% | Population Fragmented Nuclei (%) [6]: 32% | Population Healthy Nuclei (%) [6]: 52% | Population Hoechst High Intensity Objects (%) [6]: 3% | Population Membrane Permeable-Phenotype (%) [6]: 2% | Population Mitochondria Different-Phenotype (%) [6]: 14% | Population Mitotic Cells (%) [6]: 66% | Population Normal (%) [6]: 96% | Population Pyknosed Nuclei (%) [6]: 14% | Population Tubulin-Different-Phenotype (%) [6]: 76% | Total Cell Count [6]: 173 | Population Apoptotic (%) [7]: 58% | Population Fragmented Nuclei (%) [7]: 13% | Population Healthy Nuclei (%) [7]: 54% | Population Hoechst High Intensity Objects (%) [7]: 13% | Population Membrane Permeable-Phenotype (%) [7]: 0% | Population Mitochondria Different-Phenotype (%) [7]: 63% | Population Mitotic Cells (%) [7]: 41% | Population Normal (%) [7]: 86% | Population Pyknosed Nuclei (%) [7]: 31% | Population Tubulin-Different-Phenotype (%) [7]: 85% | Total Cell Count [7]: 218 | Population Apoptotic (%) [8]: 65% | Population Fragmented Nuclei (%) [8]: 30% | Population Healthy Nuclei (%) [8]: 40% | Population Hoechst High Intensity Objects (%) [8]: 19% | Population Mitochondria Different-Phenotype (%) [8]: 34% | Population Mitotic Cells (%) [8]: 34% | Population Normal (%) [8]: 80% | Population Pyknosed Nuclei (%) [8]: 28% | Population Tubulin-Different-Phenotype (%) [8]: 71% | Total Cell Count [8]: 239 | Population Apoptotic (%) [9]: 62% | Population Fragmented Nuclei (%) [9]: 24% | Population Healthy Nuclei (%) [9]: 62% | Population Hoechst High Intensity Objects (%) [9]: 4% | Population Membrane Permeable-Phenotype (%) [9]: 0% | Population Mitochondria Different-Phenotype (%) [9]: 10% | Population Mitotic Cells (%) [9]: 37% | Population Normal (%) [9]: 95% | Population Pyknosed Nuclei (%) [9]: 12% | Population Tubulin-Different-Phenotype (%) [9]: 52% | Total Cell Count [9]: 133 | Population Apoptotic (%) [10]: 60% | Population Fragmented Nuclei (%) [10]: 42% | Population Healthy Nuclei (%) [10]: 51% | Population Membrane Permeable-Phenotype (%) [10]: 1% | Population Mitochondria Different-Phenotype (%) [10]: 9% | Population Mitotic Cells (%) [10]: 40% | Population Pyknosed Nuclei (%) [10]: 5% | Population Tubulin-Different-Phenotype (%) [10]: 67% | Total Cell Count [10]: 175 | Population Apoptotic (%) [11]: 62% | Population Fragmented Nuclei (%) [11]: 18% | Population Healthy Nuclei (%) [11]: 50% | Population Hoechst High Intensity Objects (%) [11]: 34% | Population Membrane Permeable-Phenotype (%) [11]: 0% | Population Mitochondria Different-Phenotype (%) [11]: 60% | Population Mitotic Cells (%) [11]: 37% | Population Normal (%) [11]: 65% | Population Pyknosed Nuclei (%) [11]: 31% | Population Tubulin-Different-Phenotype (%) [11]: 88% | Total Cell Count [11]: 208 | Population Apoptotic (%) [12]: 44% | Population Fragmented Nuclei (%) [12]: 30% | Population Healthy Nuclei (%) [12]: 43% | Population Mitochondria Different-Phenotype (%) [12]: 20% | Population Mitotic Cells (%) [12]: 55% | Population Pyknosed Nuclei (%) [12]: 26% | Population Tubulin-Different-Phenotype (%) [12]: 55% | Total Cell Count [12]: 317
